Experimental data reported in ChEMBL document CHEMBL1121953, “Carbon-7 substituted actinomycin D analogues as improved antitumor agents: synthesis and DNA-binding and biological properties” (J Med Chem, 1982).
In brackets after ≈: the same amount, converted by molar mass. *1 amine or outer side, *2 acyl side, *3 side chain or, on linkers, in order; H or OH if unused. Where a SMILES comes first, the peptide text is derived from it. Bridges are numbered along the chain shown (N, C = ends). Roman numbers before positions name the chains, in order. [ ]: non-standard residue; d: D form. Actinocin(9to1) = Cc1c2oc3c(C)ccc(C(=O)[*:1])c3nc-2c(C(=O)[*:2])c(N)c1=O; NMeV = CN[C@H](C(=O)O)C(C)C; Sar = CNCC(=O)O

Legend:
P388 [1] = assay: Antitumor activity against P-388 lymphocytic leukemia in CDF1 hybrid male mice measured as percent increase in lifespan(0.6 mg/kg),ip; type: functional, Mus musculus
Procedure, shortened: (§1)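 Male CDF1 mice (18-23 g) were inoculated ip with 10⁶ P-388 cells on day 0. Drug was given ip in 10% dimethyl sulfoxide-saline on days 1, 5 and 9. Test solutions were kept at 0-4 °C, protected from light, and checked periodically for stability and homogeneity by TLC and HPLC. Read-out was survival, median survival time, increase in life span and tumor-free cures per 7 animals.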

P388 [2] = assay: Antitumor activity against P-388 lymphocytic leukemia in CDF1 hybrid male mice measured as median survival time ( 1.2 mg/kg),ip; type: functional, Mus musculus; procedure, shortened: as §1
P388 [3] = assay: Antitumor activity against P-388 lymphocytic leukemia in CDF1 hybrid male mice measured as median survival time ( 1.8 mg/kg),ip; type: functional, Mus musculus; procedure, shortened: as §1
P388 [4] = assay: Maximum tolerated dose was determined compared to 7-(2,3-Epoxypropoxy)-actinomycin D against P-388 leukemia in mice(4 days); type: functional, Mus musculus
Procedure, shortened: (§2)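 Tumor-free male CDF1 mice (18-23 g) received a broad dose range ip in 10% dimethyl sulfoxide-saline, either on days 1, 5, 9 (three injections) or on 4 successive days (qd 1-4). Deaths were recorded over 21 days. MTD was the dose lethal to 10% (LD10), taken from a plot of log dose vs percent mortality. Average of two experiments.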

P388 [5] = assay: Antitumor activity against P-388 lymphocytic leukemia in CDF1 hybrid male mice measured as percent increase in lifespan( 1.2 mg/kg),ip; type: functional; conditions: Mus musculus; procedure, shortened: as §1
Homo sapiens = species: Homo sapiens; assay: In vitro growth inhibitory activity against human lymphoblastic leukemia cells; type: functional; conditions: read-out: ID50 (the source's name)
Procedure, shortened: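 CCRF-CEM human lymphoblastic leukemia cells in log-phase growth; compounds dissolved in Me₂SO, final growth medium 1% Me₂SO.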

P388 [6] = assay: Number of mice with P-388 lymphocytic leukemia cured.( 1.8 mg/kg),ip; 0/7; type: functional, Mus musculus
P388 [7] = assay: Antitumor activity against P-388 lymphocytic leukemia in CDF1 hybrid male mice measured as percent increase in lifespan(0.15 mg/kg),ip; type: functional, Mus musculus; procedure, shortened: as §1
P388 [8] = assay: Minimum effective dose was determined compared to 7-(2,3-Epoxypropoxy)-actinomycin D against P-388 leukemia in mice(4 days); type: functional, Mus musculus
Procedure, shortened: (§3)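 MED was the dose (mg/kg) giving a 40% increase in life span over control in mice bearing ip P-388 leukemia. Drug was given ip in 10% dimethyl sulfoxide-saline on a q4d 1, 5, 9 (three injections) or qd 1-4 (four injections) schedule.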

P388 [9] = assay: Antitumor activity against P-388 lymphocytic leukemia in CDF1 hybrid male mice measured as median survival time ( 0.15 mg/kg),ip; type: functional, Mus musculus; procedure, shortened: as §1
P388 [10] = assay: Number of mice with P-388 lymphocytic leukemia cured( 0.3 mg/kg),ip; 2/7; type: functional, Mus musculus; procedure, shortened: as §1
P388 [11] = assay: Number of mice with P-388 lymphocytic leukemia cured( 1.2 mg/kg),ip; 0/7; type: functional, Mus musculus; procedure, shortened: as §1
P388 [12] = assay: Number of mice with P-388 lymphocytic leukemia cured( 0.6 mg/kg),ip; 1/7; type: functional, Mus musculus; procedure, shortened: as §1
P388 [13] = assay: Antitumor activity against P-388 lymphocytic leukemia in CDF1 hybrid male mice measured as median survival time ( 0.3 mg/kg),ip; type: functional, Mus musculus; procedure, shortened: as §1
P388 [14] = assay: Antitumor activity against P-388 lymphocytic leukemia in CDF1 hybrid male mice measured as percent increase in lifespan( 1.8 mg/kg),ip; type: functional; conditions: Mus musculus; procedure, shortened: as §1
P388 [15] = assay: Maximum tolerated dose was determined compared to 7-(2,3-Epoxypropoxy)-actinomycin D against P-388 leukemia in mice(3 days); type: functional, Mus musculus; procedure, shortened: as §2
P388 [16] = assay: Number of mice with P-388 lymphocytic leukemia cured( 0.15 mg/kg),ip.; 0/7; type: functional, Mus musculus; procedure, shortened: as §1
P388 [17] = assay: Antitumor activity against P-388 lymphocytic leukemia in CDF1 hybrid male mice measured as median survival time ( 0.6 mg/kg),ip; type: functional, Mus musculus; procedure, shortened: as §1
P388 [18] = assay: Minimum effective dose was determined compared to 7-(2,3-Epoxypropoxy)-actinomycin D against P-388 leukemia in mice(3 days); type: functional, Mus musculus; design: unit: mg/kg; procedure, shortened: as §3
P388 [19] = assay: Antitumor activity against P-388 lymphocytic leukemia in CDF1 hybrid male mice measured as percent increase in lifespan(0.3 mg/kg),ip; type: functional, Mus musculus; procedure, shortened: as §1
P388 [20] = assay: Antitumor activity against P-388 lymphocytic leukemia in CDF1 hybrid male mice measured as percent increase in lifespan( 0.125 mg/kg),ip; type: functional; conditions: Mus musculus; procedure, shortened: as §1
P388 [21] = assay: Number of mice with P-388 lymphocytic leukemia cured.( 0.062 mg/kg),ip; 0/7; type: functional, Mus musculus
P388 [22] = assay: Antitumor activity against P-388 lymphocytic leukemia in CDF1 hybrid male mice measured as median survival time (0.125 mg/kg),ip; type: functional, Mus musculus; procedure, shortened: as §1
P388 [23] = assay: Number of mice with P-388 lymphocytic leukemia cured( 0.250 mg/kg),ip; 0/7; type: functional, Mus musculus; conditions: dose 0.25 mg/kg
P388 [24] = assay: Number of mice with P-388 lymphocytic leukemia cured( 0.125 mg/kg),ip.; 1/7; type: functional, Mus musculus
P388 [25] = assay: Antitumor activity against P-388 lymphocytic leukemia in CDF1 hybrid male mice measured as percent increase in lifespan(0.062 mg/kg),ip; type: functional, Mus musculus; procedure, shortened: as §1
P388 [26] = assay: Antitumor activity against P-388 lymphocytic leukemia in CDF1 hybrid male mice measured as median survival time (0.25 mg/kg),ip; type: functional, Mus musculus; procedure, shortened: as §1
P388 [27] = assay: Antitumor activity against P-388 lymphocytic leukemia in CDF1 hybrid male mice measured as percent increase in lifespan( 0.250 mg/kg),ip; type: functional; conditions: Mus musculus; procedure, shortened: as §1
P388 [28] = assay: Antitumor activity against P-388 lymphocytic leukemia in CDF1 hybrid male mice measured as median survival time (0.062 mg/kg),ip; type: functional, Mus musculus; procedure, shortened: as §1
P388 [29] = assay: Antitumor activity against P-388 lymphocytic leukemia in CDF1 hybrid male mice measured as median survival time (0.031 mg/kg),ip; type: functional, Mus musculus; procedure, shortened: as §1
[30] = Therapeutic Index measured as the MTD/MED ratio compared to that of compound 4; conditions: read-out: Therapeutic index
Procedure, shortened: (§4)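 Therapeutic index is MTD/MED, with ip dosing in 10% dimethyl sulfoxide-saline on a qd 1-4 or q4d 1, 5, 9 schedule. MED is the dose giving a 40% increase in life span over control in P-388-bearing mice. MTD is the LD10 in tumor-free male CDF1 mice (18-23 g) over 21 days, read from a log dose vs. percent mortality plot and averaged over 2-3 experiments.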

[31] = Therapeutic Index measured as the MTD/MED ratio compared to that of compound 3; conditions: read-out: Therapeutic index; procedure, shortened: as §4
P388 [32] = assay: Antitumor activity against P-388 lymphocytic leukemia in CDF1 hybrid male mice measured as median survival time ( 0.375 mg/kg),ip; type: functional, Mus musculus; procedure, shortened: as §1
P388 [33] = assay: Antitumor activity against P-388 lymphocytic leukemia in CDF1 hybrid male mice measured as percent increase in lifespan( 0.031 mg/kg),ip; type: functional; conditions: Mus musculus; procedure, shortened: as §1
[34] = In vitro growth inhibitory activity for effect on melting temperature of DNA was determined
Procedure, shortened: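 DNA thermal denaturation; ΔTm = Tm of DNA-drug complex minus Tm of DNA. Drug 1.4×10⁻⁴ M, DNA (P) 1.4×10⁻³ M in 0.01 M phosphate buffer pH 7.0 with 5×10⁻³ M EDTA and 5% dimethyl sulfoxide.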

P388 [35] = assay: Number of mice with P-388 lymphocytic leukemia cured( 0.031 mg/kg),ip; 0/7; type: functional, Mus musculus

SMILES: Cc1c2oc3c(C)c(OCC(O)CO)cc(C(=O)N[C@@H]4C(=O)N[C@H](C(C)C)C(=O)N5CCC[C@H]5C(=O)N(C)CC(=O)N(C)[C@@H](C(C)C)C(=O)O[C@@H]4C)c3nc-2c(C(=O)N[C@@H]2C(=O)N[C@H](C(C)C)C(=O)N3CCC[C@H]3C(=O)N(C)CC(=O)N(C)[C@@H](C(C)C)C(=O)O[C@@H]2C)c(N)c1=O (stereo partly specified)
- ILS (P388 [1]): 136%
- MST (P388 [2]): 32 days
- MST (P388 [3]): 15 days
- MTD (P388 [4]): 1.4
- ILS at 1.2 mg/kg (P388 [5]): 191%
- IC50 (Homo sapiens): 0.085 µg/mL (≈ 0.0632 µM)
- Cure (P388 [6]): 0
- ILS (P388 [7]): 45%
- MED (P388 [8]): 0.125
- MST (P388 [9]): 16 days
- Cure (P388 [10]): 2
- Cure (P388 [11]): 0
- Cure (P388 [12]): 1
- MST (P388 [13]): 20 days
- ILS at 1.8 mg/kg (P388 [14]): 36%
- MTD (P388 [15]): 1.8
- Cure (P388 [16]): 0
- MST (P388 [17]): 25 days
- MED (P388 [18]): 0.15
- ILS (P388 [19]): 82%

SMILES: Cc1c2oc3c(C)ccc(C(=O)N[C@@H]4C(=O)N[C@H](C(C)C)C(=O)N5CCC[C@H]5C(=O)N(C)CC(=O)N(C)[C@@H](C(C)C)C(=O)O[C@@H]4C)c3nc-2c(C(=O)N[C@@H]2C(=O)N[C@H](C(C)C)C(=O)N3CCC[C@H]3C(=O)N(C)CC(=O)N(C)[C@@H](C(C)C)C(=O)O[C@@H]2C)c(N)c1=O [DACTINOMYCIN] (I: T[dV]P[Sar][NMeV] / II: T[dV]P[Sar][NMeV]; ester I:1-I:C, II:1-II:C; linker I:N-II:N via Actinocin(9to1))
- ILS at 0.125 mg/kg (P388 [20]): 136%
- Cure (P388 [21]): 0
- MST (P388 [22]): 26 days
- MTD (P388 [4]): 0.15
- IC50 (Homo sapiens): 0.06 µg/mL (≈ 0.0478 µM)
- Cure (P388 [23]): 0
- Cure (P388 [24]): 1
- MED (P388 [8]): 0.05
- ILS (P388 [25]): 45%
- MST (P388 [26]): 17 days
- ILS at 0.25 mg/kg (P388 [27]): 55%
- MST (P388 [28]): 16 days
- MTD (P388 [15]): 0.25
- MST (P388 [29]): 13 days
- selectivity ratio [30]: 3
- selectivity ratio [31]: 4
- MST (P388 [32]): 9 days
- ILS at 0.031 mg/kg (P388 [33]): 18%
- DNA melting temperature shift (ΔTm) [34]: 7.1 °C
- Cure (P388 [35]): 0
- MED (P388 [18]): 0.0625
